Experimental data taken from ChEMBL document CHEMBL5046302, “Identification and Evaluation of Brominated Carbazoles as a Novel Antibiotic Adjuvant Scaffold in MRSA” (2022).
The source made the active and inactive calls. The rule behind the calls is not given here.

Assays:
Type in all cases: functional
Staphylococcus aureus [1] = assay: Potentiation of oxacillin induced antibacterial activity against methicillin-resistant Staphylococcus aureus USA 100 assessed as fold change in oxacillin MIC at 50 uM after 18 hrs by CLSI protocol based broth microdilution assay
Staphylococcus aureus [2] = assay: Potentiation of oxacillin induced antibacterial activity against methicillin-resistant Staphylococcus aureus USA300 assessed as oxacillin MIC at 50 uM after 18 hrs by CLSI protocol based broth microdilution assay
Staphylococcus aureus [3] = assay: Potentiation of oxacillin induced antibacterial activity against methicillin-resistant Staphylococcus aureus ATCC 43300 assessed as fold change in oxacillin MIC at 50 uM after 18 hrs by CLSI protocol based broth microdilution assay
Staphylococcus aureus [4] = assay: Potentiation of oxacillin induced antibacterial activity against methicillin-resistant Staphylococcus aureus ATCC 43300 assessed as oxacillin MIC at 50 uM after 18 hrs by CLSI protocol based broth microdilution assay
Staphylococcus aureus [5] = assay: Antibacterial activity against methicillin-resistant Staphylococcus aureus ATCC 43300 assessed as inhibition of bacterial growth after 18 hrs by CLSI protocol based broth microdilution assay
Procedure, shortened: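 Broth microdilution MIC of carbazole alone vs MRSA ATCC 43300, tested up to 200 μM.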

Staphylococcus aureus [6] = assay: Potentiation of oxacillin induced antibacterial activity against methicillin-resistant Staphylococcus aureus COL assessed as oxacillin MIC at 50 uM after 18 hrs by CLSI protocol based broth microdilution assay
Staphylococcus aureus [7] = assay: Potentiation of oxacillin induced antibacterial activity against methicillin-resistant Staphylococcus aureus USA300 assessed as fold change in oxacillin MIC at 50 uM after 18 hrs by CLSI protocol based broth microdilution assay
Staphylococcus aureus [8] = assay: Potentiation of oxacillin induced antibacterial activity against methicillin-resistant Staphylococcus aureus COL assessed as fold change in oxacillin MIC at 50 uM after 18 hrs by CLSI protocol based broth microdilution assay
Staphylococcus aureus [9] = assay: Potentiation of oxacillin induced antibacterial activity against methicillin-resistant Staphylococcus aureus USA100 assessed as oxacillin MIC at 50 uM after 18 hrs by CLSI protocol based broth microdilution assay
Staphylococcus aureus [10] = assay: Upregulation of blaZ gene expression in methicillin-resistant Staphylococcus aureus ATCC 43300 by RT-PCR method
Staphylococcus aureus [11] = assay: Antibacterial activity against methicillin-resistant Staphylococcus aureus USA300 harboring stk1 deletion mutant assessed as inhibition of bacterial growth after 18 hrs in presence of oxacillin by CLSI protocol based broth microdilution assay
Procedure, shortened: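 USA300 Δstk1 mutant. Oxacillin MIC (µg mL⁻¹) was read with each carbazole held at a fixed 25 or 50 µM, and compared with oxacillin alone in the same strain. Fold change in MIC was taken as alone over cotreated. The parent USA300 and the stk1-complemented (Δ/+stk1) strains were run alongside.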

Staphylococcus aureus [12] = assay: Upregulation of mecA gene expression in methicillin-resistant Staphylococcus aureus ATCC 43300 by RT-PCR method
Staphylococcus aureus [13] = assay: Antibacterial activity against methicillin-resistant Staphylococcus aureus USA300 assessed as inhibition of bacterial growth after 18 hrs in presence of oxacillin by CLSI protocol based broth microdilution assay
Staphylococcus aureus [14] = assay: Antibacterial activity against methicillin-resistant Staphylococcus aureus USA100 assessed as inhibition of bacterial growth after 18 hrs in presence of oxacillin by CLSI protocol based broth microdilution assay
Staphylococcus aureus [15] = assay: Antibacterial activity against methicillin-resistant Staphylococcus aureus USA300 harboring stk1 deletion mutant co-transfected with a plasmid bearing stk1 assessed as inhibition of bacterial growth after 18 hrs in presence of oxacillin by CLSI protocol based broth microdilution assay
Procedure, shortened: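 USA300 Δstk1 strain carrying induced stk1 (Δ/+stk1). […] Fold change in MIC taken relative to oxacillin alone.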

Staphylococcus aureus [16] = assay: Upregulation of mecA gene expression in methicillin-resistant Staphylococcus aureus USA300 by RT-PCR method
Staphylococcus aureus [17] = assay: Upregulation of mecA gene expression in methicillin-resistant Staphylococcus aureus USA100 by RT-PCR method
Staphylococcus aureus [18] = assay: Upregulation of mecA gene expression in methicillin-resistant Staphylococcus aureus COL by RT-PCR method
Staphylococcus aureus [19] = assay: Upregulation of blaZ gene expression in methicillin-resistant Staphylococcus aureus USA100 by RT-PCR method
Staphylococcus aureus [20] = assay: Antibacterial activity against methicillin-resistant Staphylococcus aureus COL assessed as inhibition of bacterial growth after 18 hrs in presence of oxacillin by CLSI protocol based broth microdilution assay
Staphylococcus aureus [21] = assay: Potentiation of oxacillin induced antibacterial activity against methicillin-resistant Staphylococcus aureus ATCC 43300 assessed as oxacillin MIC at 25 uM after 18 hrs by CLSI protocol based broth microdilution assay
Staphylococcus aureus [22] = assay: Potentiation of oxacillin induced antibacterial activity against methicillin-resistant Staphylococcus aureus ATCC 43300 assessed as fold change in oxacillin MIC at 10 uM after 18 hrs by CLSI protocol based broth microdilution assay
Staphylococcus aureus [23] = assay: Potentiation of oxacillin induced antibacterial activity against methicillin-resistant Staphylococcus aureus USA100 assessed as fold change in oxacillin MIC at 10 uM after 18 hrs by CLSI protocol based broth microdilution assay
Staphylococcus aureus [24] = assay: Potentiation of oxacillin induced antibacterial activity against methicillin-resistant Staphylococcus aureus COL assessed as oxacillin MIC at 10 uM after 18 hrs by CLSI protocol based broth microdilution assay
Staphylococcus aureus [25] = assay: Potentiation of oxacillin induced antibacterial activity against methicillin-resistant Staphylococcus aureus COL assessed as fold change in oxacillin MIC at 10 uM after 18 hrs by CLSI protocol based broth microdilution assay
Staphylococcus aureus [26] = assay: Potentiation of oxacillin induced antibacterial activity against methicillin-resistant Staphylococcus aureus USA300 assessed as oxacillin MIC at 10 uM after 18 hrs by CLSI protocol based broth microdilution assay
Staphylococcus aureus [27] = assay: Potentiation of oxacillin induced antibacterial activity against methicillin-resistant Staphylococcus aureus USA300 assessed as fold change in oxacillin MIC at 10 uM after 18 hrs by CLSI protocol based broth microdilution assay
Staphylococcus aureus [28] = assay: Potentiation of oxacillin induced antibacterial activity against methicillin-resistant Staphylococcus aureus USA100 assessed as oxacillin MIC at 10 uM after 18 hrs by CLSI protocol based broth microdilution assay
Staphylococcus aureus [29] = assay: Potentiation of oxacillin induced antibacterial activity against methicillin-resistant Staphylococcus aureus ATCC 43300 assessed as oxacillin MIC at 10 uM after 18 hrs by CLSI protocol based broth microdilution assay

| SMILES | fold change (FC) (Staphylococcus aureus [1]) | MIC (Staphylococcus aureus [2]) | fold change (FC) (Staphylococcus aureus [3]) | MIC (Staphylococcus aureus [4]) | MIC (Staphylococcus aureus [5]) | MIC (Staphylococcus aureus [6]) | fold change (FC) (Staphylococcus aureus [7]) | fold change (FC) (Staphylococcus aureus [8]) | MIC (Staphylococcus aureus [9]) | also measured |
| --- | --- | --- | --- | --- | --- | --- | --- | --- | --- | --- |
| Brc1ccc2c(c1)[nH]c1ccccc12 | 2 | 32 µg/mL | 2 | 16 µg/mL | > 200 µM | 512 µg/mL | 1 | 1 | 128 µg/mL |  |
| Cc1onc(-c2ccccc2)c1C(=O)N[C@@H]1C(=O)N2[C@@H]1SC(C)(C)[C@@H]2C(=O)O [OXACILLIN] |  |  |  |  | 32 µg/mL |  |  |  |  | Activity (Staphylococcus aureus [10]): Active; MIC (Staphylococcus aureus [11]): 0.25 µg/mL; Activity (Staphylococcus aureus [12]): Active; MIC (Staphylococcus aureus [13]): 32 µg/mL; MIC (Staphylococcus aureus [14]): 256 µg/mL; MIC (Staphylococcus aureus [15]): 4 µg/mL; Activity (Staphylococcus aureus [16]): Active; Activity (Staphylococcus aureus [17]): Active; Activity (Staphylococcus aureus [18]): Active; Activity (Staphylococcus aureus [19]): Active; MIC (Staphylococcus aureus [20]): 512 µg/mL |
| Brc1ccc2c(c1)[nH]c1cc(Br)ccc12 | 4 | 8 µg/mL | 4 | 8 µg/mL | > 200 µM | 256 µg/mL | 4 | 2 | 64 µg/mL |  |
| CO[C@@]1(NC(=O)Cc2cccs2)C(=O)N2C(C(=O)O)=C(COC(N)=O)CS[C@@H]21 [CEFOXITIN] |  |  |  |  | 64 µg/mL |  |  |  |  | MIC (Staphylococcus aureus [13]): 32 µg/mL; MIC (Staphylococcus aureus [14]): 256 µg/mL; MIC (Staphylococcus aureus [20]): 256 µg/mL |
| CC1(C)S[C@@H]2[C@H](NC(=O)[C@H](N)c3ccccc3)C(=O)N2[C@H]1C(=O)O [AMPICILLIN] |  |  |  |  | 32 µg/mL |  |  |  |  | MIC (Staphylococcus aureus [13]): 8 µg/mL; MIC (Staphylococcus aureus [14]): 32 µg/mL; MIC (Staphylococcus aureus [20]): 32 µg/mL |
| Clc1ccc2c(c1)[nH]c1ccccc12 | 2 | 16 µg/mL | 2 | 16 µg/mL | > 200 µM | 512 µg/mL | 1 | 2 | 128 µg/mL |  |
| CC(C(=O)O)c1ccc2c(c1)[nH]c1ccc(Cl)cc12 (stereo not given) [CARPROFEN] | 1 | 16 µg/mL |  |  | 100 µM | 512 µg/mL | 1 | 1 | 256 µg/mL | MIC (Staphylococcus aureus [21]): 32 µg/mL |
| Nc1ccc2[nH]c3ccc(N)cc3c2c1 | 1 | 16 µg/mL | 1 | 32 µg/mL | > 200 µM | 512 µg/mL | 1 | 1 | 256 µg/mL |  |
| Ic1ccc2[nH]c3ccccc3c2c1 | 2 | 16 µg/mL | 2 | 16 µg/mL | > 200 µM | 512 µg/mL | 2 | 1 | 128 µg/mL |  |
| COc1ccc2[nH]c3ccc(OC)cc3c2c1 | 1 | 64 µg/mL | 0.5 | 64 µg/mL | > 200 µM | 512 µg/mL | >1 | 1 | 256 µg/mL |  |
| c1ccc2c(c1)[nH]c1ccccc12 [CARBAZOLE] | 1 | 32 µg/mL | 1 | 32 µg/mL | > 200 µM | 512 µg/mL | 1 | 1 | 256 µg/mL |  |
| Clc1ccc2[nH]c3ccc(Cl)cc3c2c1 |  |  |  |  | 50 µM |  |  |  |  | fold change (FC) (Staphylococcus aureus [22]): 1; fold change (FC) (Staphylococcus aureus [23]): 1; MIC (Staphylococcus aureus [24]): 128 µg/mL; fold change (FC) (Staphylococcus aureus [25]): 4; MIC (Staphylococcus aureus [26]): 16 µg/mL; fold change (FC) (Staphylococcus aureus [27]): 2; MIC (Staphylococcus aureus [28]): 256 µg/mL; MIC (Staphylococcus aureus [29]): 16 µg/mL |
| Brc1ccc2[nH]c3ccccc3c2c1 | 2 | 32 µg/mL | 1 | 32 µg/mL | > 200 µM | 512 µg/mL | 1 | 1 | 128 µg/mL |  |
| COc1cccc(OC)c1C(=O)N[C@@H]1C(=O)N2[C@@H]1SC(C)(C)[C@@H]2C(=O)O [METHICILLIN] |  |  |  |  | 4 µg/mL |  |  |  |  | MIC (Staphylococcus aureus [13]): 32 µg/mL; MIC (Staphylococcus aureus [14]): 512 µg/mL; MIC (Staphylococcus aureus [20]): 1020 µg/mL |
| Oc1cccc2[nH]c3ccccc3c12 | 1 | 32 µg/mL | 1 | 32 µg/mL | > 200 µM | 512 µg/mL | 1 | 1 | 256 µg/mL |  |
| Fc1ccc2[nH]c3ccccc3c2c1 | 2 | 32 µg/mL | 2 | 16 µg/mL | > 200 µM | 512 µg/mL | 1 | 1 | 128 µg/mL |  |
| CC(C)(O/N=C(\C(=O)N[C@@H]1C(=O)N2C(C(=O)[O-])=C(C[n+]3ccccc3)CS[C@H]12)c1csc(N)n1)C(=O)O [CEFTAZIDIME] |  |  |  |  | 128 µg/mL |  |  |  |  | MIC (Staphylococcus aureus [13]): 512 µg/mL; MIC (Staphylococcus aureus [14]): 1020 µg/mL; MIC (Staphylococcus aureus [20]): 1020 µg/mL |
